# Activity calls are given as the source filed them. The calls are words filed in the database; no cut-off is given here. Peptide text beside a SMILES is read from it. * marks the point of attachment. X1 = O=C(C(S)Cc1ccccc1)*
# Tests used:
# [1] = target: T1, Botulinum neurotoxin type A (Clostridium botulinum, UniProt P0DPI0); assay: Inhibition of Clostridium botulinum botulinum neurotoxin type A light chain
# Procedure, shortened: (§1)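 Recombinant BoNT/A LC at 2 nM was incubated with 20 μM SNAP-25 peptide (AA 187–203, DnpK/daciaC-labelled) for 40 min at 37 °C. Cleaved-substrate fluorescence was read at 485 nm with excitation at 398 nm. IC50 is the compound concentration giving 50% inhibition, averaged over two experiments.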
# [2] = target: T2, Lethal factor (Bacillus anthracis, UniProt P15917); assay: Inhibition of Bacillus anthracis lethal factor using MCA-KKVYPYPME[dnp]Kamide peptide substrate after 30 mins by FRET assay
# T2 sequence (P15917 whole entry): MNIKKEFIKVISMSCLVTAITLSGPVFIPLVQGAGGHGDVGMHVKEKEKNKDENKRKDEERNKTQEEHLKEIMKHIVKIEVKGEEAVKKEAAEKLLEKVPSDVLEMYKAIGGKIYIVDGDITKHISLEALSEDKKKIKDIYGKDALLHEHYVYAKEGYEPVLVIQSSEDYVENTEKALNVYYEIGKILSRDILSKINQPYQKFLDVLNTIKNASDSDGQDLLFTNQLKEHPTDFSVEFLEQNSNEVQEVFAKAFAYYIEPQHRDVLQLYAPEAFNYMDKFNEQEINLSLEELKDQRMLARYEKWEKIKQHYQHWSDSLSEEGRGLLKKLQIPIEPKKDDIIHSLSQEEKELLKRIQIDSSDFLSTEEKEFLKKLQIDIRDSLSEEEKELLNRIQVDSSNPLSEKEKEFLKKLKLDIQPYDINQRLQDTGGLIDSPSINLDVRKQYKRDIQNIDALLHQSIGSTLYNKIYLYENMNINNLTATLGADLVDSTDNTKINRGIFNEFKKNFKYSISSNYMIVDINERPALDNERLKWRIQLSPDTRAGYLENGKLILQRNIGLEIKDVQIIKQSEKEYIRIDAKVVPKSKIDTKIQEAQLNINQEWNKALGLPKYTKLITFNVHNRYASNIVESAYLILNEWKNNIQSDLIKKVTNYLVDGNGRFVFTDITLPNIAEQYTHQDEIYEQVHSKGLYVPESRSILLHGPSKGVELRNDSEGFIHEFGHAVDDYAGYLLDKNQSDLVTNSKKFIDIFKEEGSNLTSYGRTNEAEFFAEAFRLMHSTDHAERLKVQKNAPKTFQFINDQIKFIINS
# [3] = target: T1, Botulinum neurotoxin type A; assay: Inhibition of Clostridium botulinum BoNT/A light chain-mediated SNAP-25 substrate cleavage after 40 mins by FRET assay; procedure, shortened: as §1
# [4] = target: Botulinum neurotoxin type A (Clostridium botulinum) (UniProt P0DPI0); assay: Inhibition of clostridium botulinum BoNT/A-mediated SNAP-25 substrate cleavage in chicken neurons at 30 uM preincubated for 15 mins before substrate addition
# Chain of Botulinum neurotoxin type A (Clostridium botulinum) (P0DPI0 2-448 limits assumed): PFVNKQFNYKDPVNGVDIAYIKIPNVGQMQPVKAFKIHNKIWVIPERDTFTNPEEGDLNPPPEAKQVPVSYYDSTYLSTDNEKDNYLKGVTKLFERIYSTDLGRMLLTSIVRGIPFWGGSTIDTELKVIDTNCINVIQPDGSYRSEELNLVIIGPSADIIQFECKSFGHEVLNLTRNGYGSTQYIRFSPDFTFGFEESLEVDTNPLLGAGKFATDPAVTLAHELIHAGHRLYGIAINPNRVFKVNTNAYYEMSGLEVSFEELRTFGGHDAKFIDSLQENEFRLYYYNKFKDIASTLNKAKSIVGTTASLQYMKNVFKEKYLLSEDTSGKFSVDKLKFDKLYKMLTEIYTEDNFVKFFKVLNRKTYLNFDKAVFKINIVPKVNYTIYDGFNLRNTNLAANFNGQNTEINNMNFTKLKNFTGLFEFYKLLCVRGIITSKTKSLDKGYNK
# [5] = target: T3, Interstitial collagenase (Homo sapiens, UniProt P03956); assay: Inhibition of human MMP1
# T3 sequence (P03956 whole entry): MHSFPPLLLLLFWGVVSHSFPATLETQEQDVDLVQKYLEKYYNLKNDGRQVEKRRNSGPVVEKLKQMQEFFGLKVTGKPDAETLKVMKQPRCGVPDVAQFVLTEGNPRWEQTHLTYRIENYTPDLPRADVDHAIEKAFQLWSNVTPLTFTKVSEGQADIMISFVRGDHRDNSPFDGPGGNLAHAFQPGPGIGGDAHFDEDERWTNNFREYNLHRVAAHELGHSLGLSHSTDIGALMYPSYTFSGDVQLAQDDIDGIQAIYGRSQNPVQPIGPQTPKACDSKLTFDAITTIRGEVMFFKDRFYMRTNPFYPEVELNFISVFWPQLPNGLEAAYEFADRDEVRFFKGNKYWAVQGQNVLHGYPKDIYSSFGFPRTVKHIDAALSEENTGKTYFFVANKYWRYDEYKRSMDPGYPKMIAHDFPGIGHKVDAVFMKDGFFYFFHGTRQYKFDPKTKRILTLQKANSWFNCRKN
# [6] = target: T1, Botulinum neurotoxin type A; assay: Inhibition of Clostridium botulinum BoNT/A light chain after 40 mins by HPLC assay
# Procedure, shortened: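 Incubation was at 37 °C for 40 min with 6 nM BoNT/A LC and 60 μM 17-mer SNAPtide substrate. Samples were separated by reverse-phase C18 HPLC, effluent was monitored at 365 nm, and peaks were quantified by integration.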
# [7] = target: T4, Botulinum neurotoxin type B (Clostridium botulinum, UniProt P10844); assay: Inhibition of Clostridium botulinum BoNT/B light chain after 40 mins by FRET-based assay
# T4 sequence (P10844 whole entry): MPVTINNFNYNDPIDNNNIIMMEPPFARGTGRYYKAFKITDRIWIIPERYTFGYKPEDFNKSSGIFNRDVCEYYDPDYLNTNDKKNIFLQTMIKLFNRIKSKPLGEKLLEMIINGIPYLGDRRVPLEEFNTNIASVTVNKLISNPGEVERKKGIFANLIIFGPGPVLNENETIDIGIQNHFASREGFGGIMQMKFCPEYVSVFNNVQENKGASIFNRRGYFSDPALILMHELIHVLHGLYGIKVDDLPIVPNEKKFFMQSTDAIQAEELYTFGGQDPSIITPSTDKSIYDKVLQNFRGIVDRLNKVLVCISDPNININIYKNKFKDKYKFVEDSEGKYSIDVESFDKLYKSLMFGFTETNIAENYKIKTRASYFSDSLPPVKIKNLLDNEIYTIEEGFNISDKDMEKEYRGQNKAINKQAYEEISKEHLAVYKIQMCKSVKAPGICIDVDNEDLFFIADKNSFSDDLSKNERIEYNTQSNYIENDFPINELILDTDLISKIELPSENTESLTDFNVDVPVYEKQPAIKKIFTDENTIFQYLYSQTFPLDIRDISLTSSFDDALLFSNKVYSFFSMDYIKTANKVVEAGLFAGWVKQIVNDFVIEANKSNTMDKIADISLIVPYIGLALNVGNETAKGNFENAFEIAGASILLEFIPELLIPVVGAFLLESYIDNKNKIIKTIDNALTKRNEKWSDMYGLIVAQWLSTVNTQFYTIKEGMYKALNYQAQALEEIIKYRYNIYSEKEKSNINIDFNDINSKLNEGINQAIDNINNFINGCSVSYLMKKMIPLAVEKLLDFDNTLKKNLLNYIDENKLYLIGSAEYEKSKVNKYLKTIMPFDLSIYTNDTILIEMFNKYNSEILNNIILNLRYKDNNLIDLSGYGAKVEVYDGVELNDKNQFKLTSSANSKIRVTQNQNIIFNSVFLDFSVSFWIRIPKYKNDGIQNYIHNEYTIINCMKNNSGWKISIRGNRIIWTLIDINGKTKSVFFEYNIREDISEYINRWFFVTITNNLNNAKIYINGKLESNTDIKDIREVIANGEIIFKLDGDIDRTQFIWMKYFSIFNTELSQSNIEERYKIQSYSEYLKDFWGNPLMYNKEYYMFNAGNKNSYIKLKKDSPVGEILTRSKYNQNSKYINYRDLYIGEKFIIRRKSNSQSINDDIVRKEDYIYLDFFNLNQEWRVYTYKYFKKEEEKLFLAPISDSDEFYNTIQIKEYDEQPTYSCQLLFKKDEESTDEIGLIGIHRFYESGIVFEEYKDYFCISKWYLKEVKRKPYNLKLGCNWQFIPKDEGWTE
# [8] = target: Botulinum neurotoxin type A (Clostridium botulinum) (UniProt P0DPI0); assay: Ratio of Kinact to Ki for clostridium botulinum BoNT/A light chain
# Procedure, shortened: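 BoNT/A LC was incubated with selected inhibitor concentrations for various times. Remaining activity was then measured by the FRET assay, and kobs/[I] was derived from the plotted data using a published method.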
# [9] = target: Matrix metalloproteinase-9 (Homo sapiens, UniProt P14780); assay: Inhibition of human MMP9
# Chain of Matrix metalloproteinase-9 (P14780 whole entry): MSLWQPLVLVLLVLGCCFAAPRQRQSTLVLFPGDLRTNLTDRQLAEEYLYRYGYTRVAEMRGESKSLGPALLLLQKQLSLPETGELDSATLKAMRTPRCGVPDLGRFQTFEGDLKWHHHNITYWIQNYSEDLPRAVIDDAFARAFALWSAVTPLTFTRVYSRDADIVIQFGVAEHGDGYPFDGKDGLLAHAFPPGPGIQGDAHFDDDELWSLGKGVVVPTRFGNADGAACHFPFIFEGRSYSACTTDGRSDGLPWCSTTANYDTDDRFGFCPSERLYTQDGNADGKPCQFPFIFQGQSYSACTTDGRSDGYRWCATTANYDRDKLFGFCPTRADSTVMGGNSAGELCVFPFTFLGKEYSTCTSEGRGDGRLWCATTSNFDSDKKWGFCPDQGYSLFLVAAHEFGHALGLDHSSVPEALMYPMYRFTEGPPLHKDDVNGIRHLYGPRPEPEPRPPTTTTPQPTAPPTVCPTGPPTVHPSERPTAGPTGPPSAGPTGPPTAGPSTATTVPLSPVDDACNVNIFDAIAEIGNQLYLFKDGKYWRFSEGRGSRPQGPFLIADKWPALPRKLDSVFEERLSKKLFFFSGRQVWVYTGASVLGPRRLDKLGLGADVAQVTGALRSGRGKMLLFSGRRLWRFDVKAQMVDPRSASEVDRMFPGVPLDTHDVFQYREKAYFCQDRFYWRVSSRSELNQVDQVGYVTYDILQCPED
# [10] = target: 72 kDa type IV collagenase (Homo sapiens, UniProt P08253); assay: Inhibition of human MMP2
# Chain of 72 kDa type IV collagenase (P08253 whole entry): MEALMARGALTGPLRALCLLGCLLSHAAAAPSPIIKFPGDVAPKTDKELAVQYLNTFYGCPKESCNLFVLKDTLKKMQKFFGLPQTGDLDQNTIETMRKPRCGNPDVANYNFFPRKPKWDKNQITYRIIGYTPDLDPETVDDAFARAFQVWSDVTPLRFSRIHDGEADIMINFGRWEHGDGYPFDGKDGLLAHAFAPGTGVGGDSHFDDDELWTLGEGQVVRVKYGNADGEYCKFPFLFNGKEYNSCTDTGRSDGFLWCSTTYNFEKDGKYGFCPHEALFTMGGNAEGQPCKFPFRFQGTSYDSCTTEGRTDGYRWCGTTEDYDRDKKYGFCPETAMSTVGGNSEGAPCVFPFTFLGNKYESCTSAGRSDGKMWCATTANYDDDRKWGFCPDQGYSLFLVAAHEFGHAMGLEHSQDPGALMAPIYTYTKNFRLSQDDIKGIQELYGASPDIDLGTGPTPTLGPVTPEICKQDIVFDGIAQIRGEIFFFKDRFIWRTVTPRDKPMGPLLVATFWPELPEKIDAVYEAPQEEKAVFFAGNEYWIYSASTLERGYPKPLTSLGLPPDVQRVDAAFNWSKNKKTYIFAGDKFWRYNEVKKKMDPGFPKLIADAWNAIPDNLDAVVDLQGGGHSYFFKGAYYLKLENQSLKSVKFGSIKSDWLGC
# [11] = target: Botulinum neurotoxin type A (Clostridium botulinum) (UniProt P0DPI0); assay: Inhibition of Clostridium botulinum BoNT/A light chain-mediated SNAP-25 substrate cleavage preincubated for 15 mins in presence of glutathione before substrate addition by FRET assay
# Procedure, shortened: (§2)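 The potential inactivator (2.5 or 5 mM) was preincubated with compound in the assay mixture for 15 min at 37 °C. 17-mer SNAP-25 substrate and BoNT/A LC were then added, and activity was read in the FRET assay (37 °C, 40 min, ex 398/em 485 nm).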
# [12] = target: Botulinum neurotoxin type A (Clostridium botulinum) (UniProt P0DPI0); assay: Inhibition of Clostridium botulinum BoNT/A light chain-mediated SNAP-25 substrate cleavage preincubated for 15 mins in presence of zinc ion before substrate addition by FRET assay; procedure, shortened: as §2
# [13] = target: Botulinum neurotoxin type A (Clostridium botulinum) (UniProt P0DPI0); assay: Inhibition of clostridium botulinum BoNT/A light chain assessed as residual activity using SNAP-25 as substrate at 50 uM after 90 mins measured after dialysis by FRET-based assay relative to 6-(4,5-dihydro-1H-imidazol-2-yl)-2-(4-(4-(4,5-dihydro-1H-imidazol-2-yl)phenoxy)phenyl)-1H-indole
# Procedure, shortened: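 BoNT/A LC was co-incubated with inhibitor or a DMSO-equivalent control at 37 °C for 90 min. Samples were then dialysed (3,500 MWCO) against 20 mM HEPES pH 7.4, 10% glycerol, 0.05% Tween-20 for 20–24 h at 2–8 °C. Remaining activity was measured by the standard FRET assay.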
# [14] = target: Botulinum neurotoxin type A (Clostridium botulinum) (UniProt P0DPI0); assay: Inhibition of Clostridium botulinum BoNT/A light chain-mediated SNAP-25 substrate cleavage preincubated for 15 mins in presence of cysteine before substrate addition by FRET assay; procedure, shortened: as §2
# [15] = target: T1, Botulinum neurotoxin type A; assay: Inhibition of Clostridium botulinum BoNT/A light chain-mediated SNAP-25 substrate cleavage preincubated for 90 mins by FRET assay
# Procedure, shortened: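 Compound was preincubated with BoNT/A LC for 90 min before the 40-min FRET assay (20 μM SNAP-25 peptide, 2 nM enzyme, 37 °C, ex 398/em 485 nm). IC50 is the concentration giving 50% inhibition.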
# [16] = target: Botulinum neurotoxin type A (Clostridium botulinum) (UniProt P0DPI0)
# T1 sequence (P0DPI0 2-448 limits assumed): as the sequence (P0DPI0 2-448 limits assumed) above
structure (smiles),measurement,setting,value
CSCC[C@H](NC(=O)[C@H](CCCCN)NC(=O)[C@@H](NC(=O)[C@H](C)NC(=O)[C@H](CCCNC(=N)N)NC(=O)C(S)Cc1ccccc1)[C@@H](C)O)C(=O)N[C@@H](CC(C)C)C(=O)O (stereo partly specified) (X1-RATKML-OH),Ki,[1],0.33 µM
Cc1ccc(/C=C(\C#N)c2nc3ccccc3[nH]2)s1,IC50,[2],> 100 µM
same,IC50,[3],> 100 µM
N#C/C(=C\c1ccc(-c2ccco2)s1)c1nc2ccccc2[nH]1,IC50,[2],> 100 µM
same,IC50,[3],59 µM
COc1ccc(/C=C(\C#N)c2nc3ccccc3[nH]2)cc1I,inhibition,[4],< 10%
same,IC50,[5],> 100 µM
same,IC50,[6],10 µM
same,IC50,[2],74 µM
same,IC50,[7],> 100 µM
same,Ratio,[8],979 M⁻¹ s⁻¹
same,IC50,[9],> 100 µM
same,IC50,[3],7.2 µM
same,IC50,[10],> 100 µM
same,inhibition,[11],inactive
same,inhibition,[12],Active
same,Ratio,[13],0.99
same,inhibition,[14],inactive
N#C/C(=C\c1ccc(-c2cccs2)s1)c1ccc2ccccc2n1,IC50,[2],> 100 µM
same,IC50,[3],> 100 µM
N=C(N)c1ccc(Oc2ccc(-c3cc4ccc(C(=N)N)cc4[nH]3)cc2)cc1,inhibition,[4],42%
Cc1c(/C=C(\C#N)c2nc3ccccc3[nH]2)sc2ccccc12,IC50,[2],> 100 µM
same,IC50,[3],> 100 µM
N#C/C(=C\c1ccc(-c2cccs2)s1)c1nc2ccccc2[nH]1,inhibition,[4],58%
same,IC50,[5],> 100 µM
same,IC50,[6],29 µM
same,IC50,[15],17 µM
same,IC50,[2],> 100 µM
same,TDI,[16],Active
same,IC50,[7],> 100 µM
same,Ratio,[8],326 M⁻¹ s⁻¹
same,IC50,[9],> 100 µM
same,IC50,[3],26 µM
same,IC50,[10],> 100 µM
same,inhibition,[11],Active
same,inhibition,[12],Active
same,Ratio,[13],1.13
same,inhibition,[14],Active
N#C/C(=C\c1c(Cl)ncnc1Cl)c1nc2ccccc2[nH]1,IC50,[2],> 100 µM
COc1ccc(/C=C(\C#N)c2nc3ccccc3[nH]2)cc1Cl,IC50,[2],> 100 µM
same,IC50,[3],> 100 µM
N#C/C(=C\c1ccc(-c2cccs2)o1)c1nc2ccccc2[nH]1,IC50,[2],> 100 µM
same,IC50,[3],> 100 µM
COc1cc(/C=C(\C#N)c2nc3ccccc3[nH]2)cc(Cl)c1O,IC50,[2],> 100 µM
same,IC50,[3],59 µM
Cn1c(/C(C#N)=C/c2ccc(-c3cccs3)s2)[n+](C)c2ccccc21,IC50,[3],> 100 µM
